# ChEMBL document CHEMBL1146871, “Hydrazides of clozapine: a new class of D1 dopamine receptor subtype selective antagonists” (Bioorg Med Chem Lett, 2006)
# How the values were obtained:
# D(1A) dopamine receptor [1] = target: T1, D(1A) dopamine receptor (Homo sapiens, UniProt P21728); test: Displacement of [3H]SCH 23390 from human dopamine D1 receptor expressed in CHO cells; format: cell-based
# [2] = AUC in Sprague-Dawley rat plasma at 10 mg/kg, po; format: ADME, organism-based; design: dose 10 mg/kg, route oral
# Summary of the method: (§1)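 Single oral dose of 10 mg/kg to two male Sprague-Dawley rats. Blood drawn at several time points. Plasma levels of individual animals, generally within ±25% of the mean, were used to calculate PK parameters.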
# [3] = target: 5-hydroxytryptamine receptor 2A (Homo sapiens, UniProt P28223); test: Binding affinity at 5HT2A receptor
# Sequence of 5-hydroxytryptamine receptor 2A (P28223 whole entry): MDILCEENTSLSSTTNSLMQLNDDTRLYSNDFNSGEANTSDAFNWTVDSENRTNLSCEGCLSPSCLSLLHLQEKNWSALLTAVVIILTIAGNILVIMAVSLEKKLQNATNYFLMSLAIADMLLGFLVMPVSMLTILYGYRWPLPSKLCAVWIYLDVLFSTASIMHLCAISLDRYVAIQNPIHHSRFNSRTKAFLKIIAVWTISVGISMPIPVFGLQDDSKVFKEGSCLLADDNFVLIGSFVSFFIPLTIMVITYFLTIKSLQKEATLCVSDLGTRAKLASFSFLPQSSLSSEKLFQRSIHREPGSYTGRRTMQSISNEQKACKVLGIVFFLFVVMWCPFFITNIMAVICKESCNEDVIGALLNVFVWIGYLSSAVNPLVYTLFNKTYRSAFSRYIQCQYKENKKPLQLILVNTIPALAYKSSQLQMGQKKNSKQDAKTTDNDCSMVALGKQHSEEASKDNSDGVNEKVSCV
# D(1B) dopamine receptor = D(1B) dopamine receptor (Homo sapiens, UniProt P21918); test: Binding affinity at dopamine D5 receptor
# Sequence of D(1B) dopamine receptor (P21918 whole entry): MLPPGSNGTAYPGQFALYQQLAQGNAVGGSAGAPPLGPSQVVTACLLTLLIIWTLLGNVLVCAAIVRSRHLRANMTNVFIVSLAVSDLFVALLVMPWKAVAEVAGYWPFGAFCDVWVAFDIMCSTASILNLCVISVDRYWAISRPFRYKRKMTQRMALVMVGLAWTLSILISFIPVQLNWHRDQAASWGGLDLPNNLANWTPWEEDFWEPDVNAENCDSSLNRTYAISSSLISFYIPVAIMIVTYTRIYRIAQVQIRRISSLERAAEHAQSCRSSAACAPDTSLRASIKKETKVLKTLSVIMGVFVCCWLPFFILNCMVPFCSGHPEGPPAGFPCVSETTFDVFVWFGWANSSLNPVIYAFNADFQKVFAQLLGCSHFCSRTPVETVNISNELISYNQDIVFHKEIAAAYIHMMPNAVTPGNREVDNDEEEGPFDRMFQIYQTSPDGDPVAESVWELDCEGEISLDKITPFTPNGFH
# D(4) dopamine receptor = target: T2, D(4) dopamine receptor (Homo sapiens, UniProt P21917); test: Binding affinity at dopamine D4 receptor
# T2 sequence (P21917 whole entry): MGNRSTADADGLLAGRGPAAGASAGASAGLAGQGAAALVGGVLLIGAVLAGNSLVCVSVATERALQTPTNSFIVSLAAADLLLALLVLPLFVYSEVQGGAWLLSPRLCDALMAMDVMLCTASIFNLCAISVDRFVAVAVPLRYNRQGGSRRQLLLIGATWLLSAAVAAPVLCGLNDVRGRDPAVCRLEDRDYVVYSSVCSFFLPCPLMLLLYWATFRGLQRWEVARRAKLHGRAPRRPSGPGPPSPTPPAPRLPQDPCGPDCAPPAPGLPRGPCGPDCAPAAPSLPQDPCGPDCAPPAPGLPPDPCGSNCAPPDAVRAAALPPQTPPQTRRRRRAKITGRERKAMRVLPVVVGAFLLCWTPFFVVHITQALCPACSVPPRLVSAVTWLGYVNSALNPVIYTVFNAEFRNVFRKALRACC
# D(2) dopamine receptor [4] = target: T3, D(2) dopamine receptor (Homo sapiens, UniProt P14416); test: Binding affinity at dopamine D2 receptor
# T3 sequence (P14416 whole entry): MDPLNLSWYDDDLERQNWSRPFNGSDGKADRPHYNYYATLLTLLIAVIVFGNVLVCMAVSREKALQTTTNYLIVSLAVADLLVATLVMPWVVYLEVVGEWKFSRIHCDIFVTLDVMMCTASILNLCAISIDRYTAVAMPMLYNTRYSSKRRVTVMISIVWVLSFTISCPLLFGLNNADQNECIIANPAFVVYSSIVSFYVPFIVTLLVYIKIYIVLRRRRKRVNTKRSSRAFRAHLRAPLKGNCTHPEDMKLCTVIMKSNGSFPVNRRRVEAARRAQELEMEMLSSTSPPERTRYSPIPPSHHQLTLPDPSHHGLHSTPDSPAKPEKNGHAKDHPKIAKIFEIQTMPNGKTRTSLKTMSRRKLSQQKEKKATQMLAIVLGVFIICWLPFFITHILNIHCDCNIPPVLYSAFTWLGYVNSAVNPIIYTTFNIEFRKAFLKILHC
# Summary of the method: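 Membranes from cells stably expressing D2 receptor (4-7 pmol/mg protein; Ltk- cells in one passage, CHO in another), made by hypotonic lysis and 48,000g spin and stored at -80 °C. Incubated with 0.5 nM [3H]methylspiperone for 1 h at room temperature. Nonspecific binding set by 10 µM (-)-sulpiride. Rapid filtration, then scintillation counting. One-site competition fit; Ki is the mean of separate determinations.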
# [5] = target: T4, Alpha-2A adrenergic receptor (Homo sapiens, UniProt P08913); test: Binding affinity at adrenergic alpha2A receptor
# T4 sequence (P08913 whole entry): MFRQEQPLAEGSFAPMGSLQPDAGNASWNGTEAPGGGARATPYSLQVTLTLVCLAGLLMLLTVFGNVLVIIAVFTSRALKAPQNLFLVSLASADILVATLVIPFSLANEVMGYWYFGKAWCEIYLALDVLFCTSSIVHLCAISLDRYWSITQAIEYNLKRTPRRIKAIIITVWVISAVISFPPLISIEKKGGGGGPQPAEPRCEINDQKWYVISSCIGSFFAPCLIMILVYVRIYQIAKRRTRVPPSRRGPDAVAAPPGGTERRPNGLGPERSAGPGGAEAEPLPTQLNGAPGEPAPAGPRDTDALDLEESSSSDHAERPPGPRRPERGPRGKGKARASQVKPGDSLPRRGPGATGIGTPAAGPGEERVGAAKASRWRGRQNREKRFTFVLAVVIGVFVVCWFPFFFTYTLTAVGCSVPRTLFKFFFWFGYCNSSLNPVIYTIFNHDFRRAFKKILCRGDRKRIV
# D(1A) dopamine receptor [6] = target: T1, D(1A) dopamine receptor; test: Activity at dopamine D1 receptor by cAMP assay; format: functional; conditions: for Activity: filed as antagonist
# [7] = Tmax in Sprague-Dawley rat plasma at 10 mg/kg, po; format: ADME, organism-based; design: dose 10 mg/kg, route oral; summary of the method: as §1
# [8] = Cmax in Sprague-Dawley rat plasma at 10 mg/kg, po; format: ADME, organism-based; design: dose 10 mg/kg, route oral; summary of the method: as §1
# D(2) dopamine receptor [9] = target: T3, D(2) dopamine receptor; test: Displacement of [3H]methylspiperone from human dopamine D2 receptor expressed in CHO cells; format: cell-based
# T1 sequence (P21728 whole entry): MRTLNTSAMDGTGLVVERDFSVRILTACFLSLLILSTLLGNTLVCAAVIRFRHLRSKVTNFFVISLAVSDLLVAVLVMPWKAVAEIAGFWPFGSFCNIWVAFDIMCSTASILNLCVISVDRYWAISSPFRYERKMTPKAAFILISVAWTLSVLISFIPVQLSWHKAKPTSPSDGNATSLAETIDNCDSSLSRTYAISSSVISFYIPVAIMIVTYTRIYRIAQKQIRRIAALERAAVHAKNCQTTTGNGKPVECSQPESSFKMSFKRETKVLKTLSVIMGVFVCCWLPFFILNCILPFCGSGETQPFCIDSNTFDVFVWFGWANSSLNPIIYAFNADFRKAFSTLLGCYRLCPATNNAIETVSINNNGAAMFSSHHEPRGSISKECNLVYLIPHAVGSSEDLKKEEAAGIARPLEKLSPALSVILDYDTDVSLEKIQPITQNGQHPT
smiles,measurement,setting,value
COc1cccc(OC)c1C(=O)NN1c2ccc(Cl)cc2N=C(N2CCN(C)CC2)c2ccccc21,Ki,D(1A) dopamine receptor [1],1.6 nM
same,AUC,[2],2670 ng·h/mL
same,Ki,[3],13.8 nM
same,Ki,D(1B) dopamine receptor,38 nM
same,Ki,D(4) dopamine receptor,1810 nM
same,Ki,D(2) dopamine receptor [4],340 nM
same,Ki,[5],169 nM
same,Kb,D(1A) dopamine receptor [6],0.7 nM
same,Activity,D(1A) dopamine receptor [6],Antagonist
same,Tmax,[7],30 min
same,Cmax,[8],802 ng/mL
same,Ki,D(2) dopamine receptor [9],340 nM
CN1CCN(C2=Nc3cc(Cl)ccc3N(NC(=O)c3cccc4ccccc34)c3ccccc32)CC1,Ki,D(1A) dopamine receptor [1],3.8 nM
same,AUC,[2],12900 ng·h/mL
same,Ki,[3],1 nM
same,Ki,D(1B) dopamine receptor,105 nM
same,Ki,D(4) dopamine receptor,977 nM
same,Ki,D(2) dopamine receptor [4],458 nM
same,Ki,[5],882 nM
same,Kb,D(1A) dopamine receptor [6],2 nM
same,Activity,D(1A) dopamine receptor [6],Antagonist
same,Tmax,[7],60 min
same,Cmax,[8],3570 ng/mL
same,Ki,D(2) dopamine receptor [9],458 nM
